We go through one molecule from ChEMBL document CHEMBL5712918, “Targeting methyltransferase PRMT5 retards the carcinogenesis and metastasis of HNSCC via epigenetically inhibiting Twist1 transcription” (Neoplasia, 2020).

Active and inactive are the calls of the source. No cut-off for these calls is given here.

In assay [1] the test system is HSC-6. Put plainly: Antitumor activity against human HSC-6 cells xenografted in BALB/c nude mouse model of orthotopic tumor assessed as as reduction in distant metastasis in kidney at 30 mg/kg by H and E analysis. The assay is classed as functional, organism-based.
For assay [2], the system named is HSC-6. In words: Antiproliferative activity against human HSC-6 cells assessed as reduction in cell vaibility at 1 to 10 uM by CCK-8 assay. The assay is classed as functional, cell-based. To be noted: dose 1-10 µM. The gist of the method: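 Proliferation of HSC6 and SCC25 cells read by CCK-8 conversion. Mean ± SD of three independent experiments, Student's t test.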

The test system of assay [3] is HSC-6. Put plainly: Antitumor activity against human HSC-6 cells xenografted in BALB/c nude mouse model of orthotopic tumor assessed as as reduction in distant metastasis in liver at 30 mg/kg by H and E analysis. The assay is classed as functional, organism-based.
In assay [4] the target is Protein arginine N-methyltransferase 5 (Homo sapiens) (UniProt O14744). In words: Inhibition of PRMT5 in human HSC-6 cells assessed as reduction in Twist1 mRNA expression at 10 uM incubated for 4 days by RT-qPCR analysis. The assay is classed as cell-based. The conditions noted are these: time 4.0 day. In short, it runs like this: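 HSC6 or SCC25 cells exposed to 10 μM for 4 days. Twist1 mRNA measured by quantitative RT-PCR. Mean ± SD of three independent experiments, Student's t test.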

Assay [5] relates to SCC-25. In words: Antimigratory activity against human SCC-25 cells assessed as reduction in cell migration after 48 hrs incubated for 48 hrs by transwell assay. The assay is classed as functional, cell-based.
Assay [6] concerns the target Protein arginine N-methyltransferase 5 (Homo sapiens) (UniProt O14744). Put plainly: Inhibition of PRMT5 in human HSC-6 cells over expressing Twist1 assessed as increase in N-cadherin protein level at 10 uM incubated for 4 days by immunoblot analysis. The assay is classed as cell-based. To be noted: time 4.0 day. The gist of the method:
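HSC6 cells stably overexpressing Flag-Twist1, with or without 10 μM for 4 days. Twist1, N-cadherin and E-cadherin proteins detected by immunoblot.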

Assay [7] has as its system SCC-25. Put plainly: Anti-invasive activity against human SCC-25 cells assessed as reduction in cell invasion at 10 uM for 4 days by transwell assay. The assay is classed as functional, cell-based. To be noted: time 4.0 day. In short, it runs like this: (§1)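 Transwell migration and invasion with 8-μm pore inserts. HSC6 or SCC25 cells, including lines stably overexpressing Flag-Twist1, treated at 10 μM for 4 days. Mean ± SD of three independent experiments, one-way ANOVA.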

For assay [8], the target named is Protein arginine N-methyltransferase 5 (Homo sapiens) (UniProt O14744). Put plainly: Inhibition of PRMT5 in human SCC-25 cells assessed as reduction in set1 occupancy in Twist1 promoter region at 10 uM incubated for 4 days by Chip-qPCR analysis. The assay is classed as cell-based. To be noted: time 4.0 day. The gist of the method: (§2)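 SCC25 cells exposed to inhibitor at 10 μM for 4 days. ChIP used a commercial kit with anti-WDR5 or anti-Set1 (1:50), and binding at the Twist1 promoter was quantified by qPCR. Mean ± SD of three independent experiments, Student's t test.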
Background: Quantitative PCR measures a nucleic acid by following its amplification.

For assay [9] the target is unchanged. In words: Inhibition of PRMT5 in human HSC-6 cells assessed as reduction in set1 occupancy in Twist1 promoter region at 10 uM incubated for 4 days by Chip-qPCR analysis. The assay is classed as cell-based. To be noted: time 4.0 day. In short, it runs like this: (§3)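 ChIP-qPCR at the Twist1 promoter after 4 days at 10 μM in HSC6 or SCC25 cells. Antibody ratios: H3R2me2s 1:100, H4R3me2s 1:100, WDR5 1:50, Set1 1:50; ChIP assay kit protocol. Mean ± SD of three independent experiments, Student's t test.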

Assay [10] deals with SCC-25. In words: Antimigratory activity against human SCC-25 cells assessed as reduction in cell migration at 10 uM for 4 days by transwell assay. To be noted: time 4.0 day. The assay is classed as functional, cell-based. In short, it runs like this: as §1
Assay [11] addresses Protein arginine N-methyltransferase 5 (Homo sapiens) (UniProt O14744). Put plainly: Inhibition of PRMT5 in human HSC-6 cells assessed as reduction in WDR5 occupancy in Twist1 promoter region at 10 uM incubated for 4 days by Chip-qPCR analysis. The assay is classed as cell-based. To be noted: time 4.0 day. The gist of the method: as §3
Assay [12] shares this target. In words: Inhibition of PRMT5 in human SCC-25 cells assessed as reduction in WDR5 occupancy in Twist1 promoter region at 10 uM incubated for 4 days by Chip-qPCR analysis. The assay is classed as cell-based. The conditions noted are these: time 4.0 day. In short, it runs like this: as §2
Assay [13] concerns HSC-6. In words: Antitumor activity against human HSC-6 cells xenografted in BALB/c nude mouse assessed as reduction in number of Twist1 positive cells at 30 mg/kg by IHC staining. The assay is classed as functional, organism-based. In short, it runs like this:
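HSC6 subcutaneous xenograft: 6 × 10^7 cells into the back of 4-week-old BALB/c nude mice, dosed at 15 or 30 mg/kg. IHC with Ki67 1:400 or Twist1 1:250. Percent positive cells from 5 random fields per sample. Student's t test; Twist1 groups n = 6/6.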

The subject of assay [14] is Squamous carcinoma cell line. In words: Antitumor activity against human squamous carcinoma cells in BALB/c nude PDX xenograft mouse assessed as tumor volume at 30 mg/kg. The assay is classed as functional, organism-based. In short, it runs like this:
(§4)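 PDX: tongue squamous carcinoma tissue minced into 1∼2 mm3 pieces and passaged in BALB/c nude mice. P2 tissue implanted subcutaneously into 4-week-old mice, randomised at 50 mm3 tumour size to control or 30 mg/kg (n = 6 each). Volume change followed, and Ki-67 IHC quantified. Mean ± SD, Student's t test.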

Assay [15] deals with Rattus norvegicus. In words: Antitumor activity against 4-Nitroquinoline-1-Oxide induced cancer Sprague-Dawley rat carcinogenic model assessed as dysplasia area of tongue tissue at 30 mg/kg, iv administered on week 12 and measured on week 22 (reference value: 13.3%). The conditions noted are these: time 10 weeks. The assay is classed as functional.
The target of assay [16] is Protein arginine N-methyltransferase 5 (Homo sapiens) (UniProt O14744). Put plainly: Inhibition of PRMT5 in human HSC-6 cells assessed as reduction in H3R2me2 enrichment in Twist1 promoter region at 10 uM incubated for 4 days by Chip-qPCR analysis. The assay is classed as cell-based. The conditions noted are these: time 4.0 day. In short, it runs like this:
as §3

For assay [17] the target is unchanged. Put plainly: Inhibition of PRMT5 in human SCC-25 cells assessed as reduction in Twist1 protein expression at 10 uM incubated for 4 days by western blot analysis. The assay is classed as cell-based. To be noted: time 4.0 day. The gist of the method:
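HSC6 or SCC25 cells treated with 10 μM for 4 days. E-cadherin, N-cadherin and Twist1 proteins detected by immunoblot.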
(A western blot detects proteins with antibodies after separation by electrophoresis.)

Assay [18] has as its system Squamous carcinoma cell line. In words: Antitumor activity against human squamous carcinoma cells in BALB/c nude PDX xenograft mouse assessed as reduction in Ki67-positive cells at 30 mg/kg by IHC analysis. The assay is classed as functional, organism-based. The gist of the method: as §4
The subject of assay [19] is HSC-6. In words: Antitumor activity against human HSC-6 cells xenografted in BALB/c nude mouse model of orthotopic tumor assessed as reduction in lymphnode metastasis at 30 mg/kg by immunohistochemistry analysis. The assay is classed as functional, organism-based. The gist of the method:
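Orthotopic model: 5 × 10^5 HSC6 cells injected submucosally into the tongue of 4-week-old BALB/c nude mice, vehicle or 30 mg/kg (n = 12 each). Cervical lymph node metastasis detected by IHC with pan-cytokeratin antibody 1:400. Metastasis rates compared by Fisher's exact test.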
In general terms: A xenograft is tissue or cells of one species grown in another, often human tumour cells in immunodeficient mice.

Assay [20] relates to HSC-6. In words: Antitumor activity against human HSC-6 cells xenografted in BALB/c nude mouse assessed as as reduction in lymphnode metastasis at 30 mg/kg by H and E analysis. The assay is classed as functional, organism-based.
Assay [21] relates to HSC-6. In words: Anti-invasive activity against human HSC-6 cells assessed as reduction in cell invasion after 48 hrs incubated for 48 hrs by transwell assay. The assay is classed as functional, cell-based.
Assay [22] concerns the target Protein arginine N-methyltransferase 5 (Homo sapiens) (UniProt O14744). Put plainly: Inhibition of PRMT5 in human SCC-25 cells assessed as reduction in H4R3me2 protein expression at 10 uM incubated for 4 days by western blot analysis. To be noted: time 4.0 day. The assay is classed as cell-based.
In assay [23] the test system is Rattus norvegicus. In words: Antitumor activity against 4-Nitroquinoline-1-Oxide induced cancer Sprague-Dawley rat carcinogenic model assessed as cancer area of tongue tissue at 30 mg/kg, iv administered on week 12 and measured on week 22 (reference value: 80%). The assay is classed as functional. To be noted: time 10 weeks.

Sequence of Protein arginine N-methyltransferase 5 (Homo sapiens) (O14744 whole entry): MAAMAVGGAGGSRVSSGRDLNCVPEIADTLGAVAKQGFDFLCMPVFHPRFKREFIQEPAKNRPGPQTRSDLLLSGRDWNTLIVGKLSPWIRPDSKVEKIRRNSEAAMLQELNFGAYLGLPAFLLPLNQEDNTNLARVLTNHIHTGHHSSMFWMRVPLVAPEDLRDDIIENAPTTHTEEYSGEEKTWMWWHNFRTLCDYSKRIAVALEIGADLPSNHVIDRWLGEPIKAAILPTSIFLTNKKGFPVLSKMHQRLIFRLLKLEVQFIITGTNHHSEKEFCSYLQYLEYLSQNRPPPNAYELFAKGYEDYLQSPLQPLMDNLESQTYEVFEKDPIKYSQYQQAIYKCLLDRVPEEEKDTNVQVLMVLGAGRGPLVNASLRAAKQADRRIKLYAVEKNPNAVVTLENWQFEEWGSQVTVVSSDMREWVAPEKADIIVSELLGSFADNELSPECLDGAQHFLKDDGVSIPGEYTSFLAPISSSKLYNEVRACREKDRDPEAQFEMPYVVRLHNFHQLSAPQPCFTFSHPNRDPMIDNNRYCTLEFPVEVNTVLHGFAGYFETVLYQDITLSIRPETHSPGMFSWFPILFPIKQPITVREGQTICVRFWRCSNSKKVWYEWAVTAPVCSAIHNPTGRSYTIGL

With `O=C(NC[C@H](O)CN1CCc2ccccc2C1)c1cc(NC2COC2)ncn1`, the result in [1], in assay [2], in assay [3], in assay [5], in assay [7] and in assay [10] was Active. The outcome in assay [13], in assay [14], in assay [18], in [19], in assay [20] and in assay [21] was Active. Besides, the inhibition entry in assay [4], in [8], in [9], in [11], in assay [12] and in assay [16] was “Active” in each case. The inhibition entry in [17] and in [22] was “Active” throughout. For the same molecule, the inhibition result in assay [6] was “inactive”. The Activity in assay [15] worked out at 15.4%; in assay [23], 46.2%.
